The nature of data set [1]: Therapeutic index is the ratio of LD50 to ED90. The gist of the method:
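In female Balb-C mice bearing subcutaneous ADJ/PC6 tumor, dosed ip or po at 5, 25, 125 and 625 mg per kg (six animals per dose). Therapeutic index is the 50% lethal dose divided by the dose causing 90% tumor regression (LD50/ED90).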

The subject of data set [2] is Mus musculus. Kind of data set: Antitumor activity against ADJ/PC6 tumor subcutaneously implanted into female intraperitoneal compound administration. The data set is classed as functional, organism-based. In outline:
(§1)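 ADJ/PC6 plasmacytoma implanted subcutaneously in female Balb-C mice, with compound given by intraperitoneal injection. Four dose levels were tested (5, 25, 125 and 625 mg per kg), six mice per dose. LD50 is the 50% lethal dose, ED90 is the dose giving 90% tumor regression, and therapeutic index = LD50/ED90.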

Data set [3] relates to Mus musculus. Kind of data set: Compound was screened for antitumor activity against ADJ/PC6 tumor subcutaneously implanted into female intraperitoneal compound administration. In kind it is functional, organism-based. In outline: as §1

The source of these data is ChEMBL document CHEMBL1124437, “Analogues of cisplatin derived from diaminodideoxytetritols. Synthesis and activity against the ADJ/PC6 plasmacytoma in mice” (J Med Chem, 1989).

Take CISPLATIN [listing 1 of 2 here]: the TI in data set [1] was found to be 8.1.
For orientation: LD50 means the dose at which mortality reaches 50%. In data set [2], CISPLATIN [listing 2 of 2 here] returned an LD50 of 13 mg/kg.
Consider “cis-dichloro(cis-5,6-diamino-1,3-dioxepane)platinum (II) [listing 1 of 2 here]”, for which, in data set [1], the TI is reported as 4.1.
For “cis-dichloro(cis-5,6-diamino-1,3-dioxepane)platinum (II) [listing 2 of 2 here]”, in data set [3], the LD50 is 41.5 mg/kg.
